Assay [1] concerns Human immunodeficiency virus 1. The experiment in a line: In vitro inhibitory concentration against HIV-1 Y181C mutant strain. In kind it is functional, organism-based. The gist of the method:
(§1)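 MT4 human T-lymphoblastoid cells, grown in RPMI 1640 with 10% fetal calf serum and antibiotics at 37 °C under 5% CO2. Mutant HIV-1 strains were added at 200 CCID50/well with 30 000 cells/well across a compound concentration range. After 5 days at 37 °C, viability was read by MTT colorimetry. EC50 is the concentration giving 50% infection relative to the drug-free control.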

Assay [2] concerns Human immunodeficiency virus 1. The experiment in a line: In vitro inhibitory concentration value against HIV K103N and Y181C mutant strain. The format is functional, organism-based. The gist of the method: as §1
Assay [3] has as its system Human immunodeficiency virus 1. The experiment in a line: In vitro inhibitory concentration against HIV L100I and K103N mutant strain. The format is functional, organism-based. The gist of the method:
as §1

The test system of assay [4] is Human immunodeficiency virus 1. The experiment in a line: Selective index value (ratio of CC50 to IC50 value)against HIV LAI cell line. The format is functional. In short, it runs like this: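 Ratio of CC50 to IC50 against LAI. CC50 came from mock-infected MT4 cultures (30 000 cells/well) given the same compound concentration range, run in parallel with LAI-infected cultures (200 CCID50/well). Incubation was 5 days at 37 °C in 5% CO2, with MTT viability read-out.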

In assay [5] the test system is Human immunodeficiency virus 1. The experiment in a line: In vitro inhibitory concentration against HIV F227L and V106A mutant strain. In kind it is functional, organism-based. The gist of the method: as §1
Assay [6] concerns Human immunodeficiency virus 1. The experiment in a line: In vitro inhibitory concentration against HIV K101E and K103N mutant strain. In kind it is functional, organism-based. The gist of the method: as §1
For assay [7], the system named is Human immunodeficiency virus 1. The experiment in a line: In vitro inhibitory concentration against HIV E138K mutant strain. In kind it is functional, organism-based. In short, it runs like this:
as §1

The test system of assay [8] is Human immunodeficiency virus 1. The experiment in a line: In vitro inhibitory concentration against HIV F227C mutant strain. In kind it is functional, organism-based. In short, it runs like this:
as §1

In assay [9] the test system is Human immunodeficiency virus 1. The experiment in a line: In vitro inhibitory concentration against HIV G190A mutant strain. The format is functional, organism-based. The gist of the method: as §1
The test system of assay [10] is Human immunodeficiency virus 1. The experiment in a line: In vitro inhibitory concentration against HIV G190S mutant strain. The format is functional, organism-based. The gist of the method:
as §1

The subject of assay [11] is Human immunodeficiency virus 1. The experiment in a line: In vitro inhibitory concentration against HIV K101E mutant strain. The format is functional, organism-based. In short, it runs like this: as §1
Assay [12] deals with Human immunodeficiency virus 1. The experiment in a line: In vitro inhibitory concentration against HIV K103N mutant strain. The format is functional, organism-based. The gist of the method:
as §1

The subject of assay [13] is Human immunodeficiency virus 1. The experiment in a line: In vitro inhibitory concentration against HIV L100I mutant strain. The format is functional, organism-based. In short, it runs like this: as §1
The test system of assay [14] is Human immunodeficiency virus 1. The experiment in a line: In vitro inhibitory concentration against HIV V106A mutant strain. The format is functional, organism-based. The gist of the method: as §1
For assay [15], the system named is Human immunodeficiency virus 1. The experiment in a line: In vitro inhibitory concentration against HIV V179E mutant strain. The format is functional, organism-based. In short, it runs like this:
as §1

Assay [16] has as its system Human immunodeficiency virus 1. The experiment in a line: In vitro inhibitory concentration against HIV Y188L mutant strain. In kind it is functional, organism-based. In short, it runs like this:
as §1

In assay [17] the test system is Human immunodeficiency virus 1. The experiment in a line: In vitro inhibitory concentration against HIV LAI cell line. In kind it is functional, organism-based. Conditions: Human immunodeficiency virus 1, LAI. The gist of the method: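 HIV-1 LAI was added at 200 CCID50/well to MT4 human T-lymphoblastoid cells (30 000 cells/well) across a concentration range of compound. Cells were grown in RPMI 1640 with 10% fetal calf serum and antibiotics. After 5 days at 37 °C in 5% CO2, cell viability was read by MTT colorimetry. EC50 was the concentration giving 50% infection versus the drug-free control.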

As for `CCc1c(C)[nH]c(=O)c(N(C)CCOC)c1Cc1cccc(C)c1`, the IC50 – broadly, the concentration that gives 50% inhibition – in [1] was found to be 794 nM; in assay [2] it was 10000 nM; in assay [3], 794 nM; in assay [5], 3980 nM; in assay [6] it was 100 nM; in assay [7] it was 8 nM. In addition, the 50% inhibitory concentration (IC50) in [8] worked out at 790 nM; in [9], 100 nM; in assay [10], 39 nM; in assay [11] it was 16 nM; in assay [12], 79 nM; in assay [13], 6 nM. Moreover, the IC50 in assay [14] was found to be 63 nM; in assay [15], 4 nM; in [16], 398 nM; in [17], 1 nM. The SI in assay [4] was 10000.

Turning to `CCc1c(C)[nH]c(=O)c(N(C)CC)c1Cc1cc(C)cc(C)c1`, the IC50 in [1] was 316 nM; in assay [2], 3120 nM; in assay [3] it was 598 nM; in assay [6] it was 139 nM; in assay [7] it was 63 nM; in [8] it was 1120 nM. In addition, the IC50 is 63 nM in assay [9]; 316 nM in [10]; 79 nM in assay [11]; 79 nM in assay [12]; 63 nM in assay [13]; 316 nM in assay [14]. Also, the IC50 in assay [15] was 32 nM; in assay [16] it was 1260 nM; in assay [17], 8 nM. Further, the SI in [4] worked out at 3980.

With `CCc1c(C)[nH]c(=O)c(N(C)CC)c1Cc1cccc(/C=C/C#N)c1`, the half-maximal inhibitory concentration (IC50) in [1] came to 32 nM; in [2] it was 199 nM; in [3], 200 nM; in assay [5], 3160 nM; in [6], 158 nM; in assay [7], 6 nM. Moreover, the half-inhibitory concentration (IC50) in [8] came out at 794 nM; in assay [9] it was 10 nM; in [10], 125 nM; in assay [11] it was 6 nM; in assay [12], 6 nM; in [13], 10 nM. Besides, the IC50 in [14] was 8 nM; in assay [15] it was 2 nM; in [16], 251 nM; in assay [17], 1 nM. For the same compound, in assay [4], the SI was determined as 10000.

With `COCCCc1c(C)nc(O)c(N(C)C)c1C(=O)c1cccc(C)c1`, the half-maximal inhibitory concentration (IC50) in [1] amounted to 160 nM; in assay [2], 200 nM; in [3] it was 63 nM; in assay [5], 40 nM; in assay [6] it was 158 nM; in assay [7], 20 nM. Moreover, the IC50 was found to be 631 nM in assay [8]; 16 nM in assay [9]; 32 nM in assay [10]; 32 nM in [11]; 126 nM in assay [12]; 20 nM in assay [13]. In addition, the half-inhibitory concentration (IC50) in assay [14] worked out at 40 nM; in assay [15], 8 nM; in assay [16] it was 158 nM; in [17], 8 nM. Moreover, the SI in [4] was found to be 1260.

Turning to `CCc1c(C)[nH]c(=O)c(N(C)C)c1Cc1cc(C)cc(C)c1`, the IC50 was 100 nM in [1]; 794 nM in assay [2]; 63 nM in assay [9]; 16 nM in assay [11]; 32 nM in assay [12]; 50 nM in assay [13]. Also, the IC50 worked out at 40 nM in [14] and 251 nM in assay [16]. Moreover, in [4], the SI was determined as 12600.

Regarding `CCc1c(C)[nH]c(=O)c(N(C)C)c1C(=O)c1cc(C)cc(C)c1`, the IC50 in assay [1] worked out at 63 nM; in assay [2], 158 nM; in assay [3], 40 nM; in [5], 398 nM; in assay [6] it was 13 nM; in [7] it was 5 nM. Moreover, the concentration for half-maximal inhibition (IC50) in [8] is 631 nM; in assay [9] it was 13 nM; in assay [10], 4 nM; in assay [11], 8 nM; in assay [12] it was 10 nM; in [13], 6 nM. The IC50 stood at 6 nM in assay [14], 2 nM in [15] and 158 nM in assay [16]. Further, in assay [4], the SI came out at 2510.

As to `CCc1c(C)[nH]c(=O)c(N(C)CCOC)c1Cc1cc(C)cc(C)c1`, the half-inhibitory concentration (IC50) in [1] stood at 316 nM; in assay [2], 3340 nM; in assay [3], 121 nM; in assay [5] it was 2510 nM; in assay [6], 69 nM; in assay [7], 10 nM. Also, the IC50 in [8] came out at 339 nM; in [9] it was 16 nM; in assay [10] it was 42 nM; in assay [11], 10 nM; in [12] it was 63 nM; in assay [13], 3 nM. The results for the IC50 in assay [15], in assay [16] and in [17] were 3 nM, 100 nM and 2 nM, respectively. The SI in assay [4] turned out to be 20000.

On to `CCc1c(C)nc(O)c(N(C)CCOC)c1C(=O)c1cccc(C)c1`, for which the IC50 in assay [1] was determined as 631 nM; in assay [2], 2810 nM; in [3], 17 nM; in [5] it was 251 nM; in assay [6] it was 15 nM; in assay [7], 3 nM. Further, the IC50 in assay [8] amounted to 224 nM; in assay [9] it was 3 nM; in assay [10], 3 nM; in [11], 3 nM; in assay [12] it was 20 nM; in [13], 8 nM. In addition, the IC50 in assay [15] was determined as 1 nM; in assay [16], 1260 nM; in assay [17], 1 nM. The SI in [4] stood at 79400.

On to `O=C1Nc2ccc(Cl)cc2[C@@](C#CC2CC2)(C(F)(F)F)O1` [EFAVIRENZ], for which the 50% inhibitory concentration (IC50) in [3] is 10000 nM; in assay [5] it was 25 nM; in assay [7] it was 2 nM; in assay [9], 10 nM; in assay [10] it was 251 nM; in [11] it was 6 nM. For the same compound, the IC50 is 40 nM in assay [13], 40 nM in assay [14] and 5 nM in assay [15].

These data come from ChEMBL document CHEMBL1145200, “4-Benzyl and 4-benzoyl-3-dimethylaminopyridin-2(1H)-ones: in vitro evaluation of new C-3-amino-substituted and C-5,6-alkyl-substituted analogues against clinically important HIV mutant strains” (J Med Chem, 2005).
